Most compounds without a hit are left out; they make up all but 1.6% or so of the library.
UHRF1 MBD2 ctr: blocks human UHRF1 binding to methylated DNA | Q96T88 | UHRF1 binding to methylated oligo, TR-FRET | inhibition, % at 4.4 µM | 370,000 tested, 0.75% active | AID 687016; in the data active = inhibition above about 21%;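 also: UHRF1 SRA domain binding a hemimethylated CpG hairpin DNA probe; 0% = median of test compound wells and 100% = reference inhibitor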
LEDGF integ inh: blocks HIV-1 LEDGF/p75-dependent DNA integration; inhibition, % at 3.7 µM; 370,000 tested, 0.64% active; AID 743269; TR-FRET IN-LEDGF/p75 DNA integration, Eu/Cy5;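 active = inhibition above the screen-wide mean plus 3 SD, cut at about 13% in these data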;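 also: signal is the Cy5 over europium emission ratio at 671 and 618 nm; 0% = plate median of compound wells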
MBD2 DNA inh: inhibitors of human MBD2 binding to methylated oligonucleotide; Q9UBB5; TR-FRET; inhibition, % at 4.4 µM; 370,000 tested, 0.31% active; in the data active = inhibition above about 13%
Target sequence (Q9UBB5 whole entry, looked up): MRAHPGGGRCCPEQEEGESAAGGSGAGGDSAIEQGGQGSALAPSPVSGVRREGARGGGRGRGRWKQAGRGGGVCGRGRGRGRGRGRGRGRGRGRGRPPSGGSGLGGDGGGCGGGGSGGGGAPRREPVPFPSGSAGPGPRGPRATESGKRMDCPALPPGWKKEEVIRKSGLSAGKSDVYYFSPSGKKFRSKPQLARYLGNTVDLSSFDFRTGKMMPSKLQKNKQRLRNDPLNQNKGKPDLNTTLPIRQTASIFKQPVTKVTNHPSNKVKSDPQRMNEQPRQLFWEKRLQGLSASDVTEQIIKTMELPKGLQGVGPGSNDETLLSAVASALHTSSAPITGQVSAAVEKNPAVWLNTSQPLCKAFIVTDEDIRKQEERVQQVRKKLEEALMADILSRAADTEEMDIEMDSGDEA
TDP2 inh: blocks human TDP2 phosphodiesterase activity | 370,000 tested, 0.34% active | recombinant TDP2, T5PNP hydrolysis, p-nitrophenol absorbance 415 nm | AID 720702 | O95551 | inhibition, % at 12.8 µM;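 active = inhibition above the mean of all tested compounds plus 3 SD, set per campaign, cut at about 25% in these data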;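 also: 0% = DMSO with enzyme and 100% = buffer with substrate but no TDP2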
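Material: recombinant human TDP2; quantity: TDP2 enzyme at 120 nM final; medium: Tris-HCl pH 7.5 with MgCl2; compound: single concentration, 12.8 µM nominal, with 1% DMSO; incubation: 2 h enzyme incubation at 37 °C; signal: epi absorbance; measure: percent inhibition; benchmarks: high control without enzyme, low control DMSO plus TDP2; repeats: singlicate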
IN multimer act: HIV-1 integrase multimerization activation, counter-screen; TR-FRET HIV-1 integrase multimerization, biochemical; 2,000 tested, 17% active; shares compounds with LEDGF integ inh; activation, % at 7.7 µM; AID 1053131; in the data active = activation above about 8.9%
TRFRET interf: optically interferes with TR-FRET readout in LEDGF counter-screen | shares compounds with LEDGF integ inh | 2,000 tested, under 10 active | TR-FRET optical interference counterscreen, HIV-1 IN multimerization | inhibition, % at 7.7 µM;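 active = inhibition above the mean over all tested compounds plus 3 SD, which no compound reached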;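 also: 0% = integrase with antibodies and DMSO and 100% = antibodies without integrase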
LEDGF integ conf: LEDGF/p75-dependent HIV-1 integration inhibition, confirmation. shares compounds with LEDGF integ inh. TR-FRET LEDGF/p75-dependent HIV-1 integration, biochemical. inhibition, % at 3.7 µM. 2,000 tested, 36% active. AID 1053136; in the data active = inhibition above about 14%
An asterisk follows results filed as active; / = no result shown.

SMILES	UHRF1 MBD2 ctr	LEDGF integ inh	MBD2 DNA inh	TDP2 inh	IN multimer act	TRFRET interf	LEDGF integ conf
O=c1cc(-c2ccc(O)c(O)c2)oc2cc(O)c(C3OC(CO)C(O)C(O)C3O)c(O)c12 (stereo not given)	-4	46*	-7	4	73*	-369	91*
COc1cccc(=O)c2c(C)n(C)c(C)c12	22*	36*	1	16	6	-21	0
Cc1ccc(C2C(C#N)=C(N)Oc3cc4c(cc32)OCO4)cc1 (stereo not given)	2	7	0	-6	/	/	/
Cc1cc(SCC(=O)c2ccc(O)c(O)c2)n2nc(C)c(-c3ccccc3)c2n1	-3	17*	-1	-19	0	2	12
Cc1cccc2nc(CSCc3ccco3)cn12	5	16*	-1	4	-2	10	13
CCN(Cc1ccccc1)S(=O)(=O)c1c(C)n(C)c(=O)n(C)c1=O	-5	1	-4	-1	/	/	/
O=C(O)CCN1C(=O)/C(=C/c2ccc(-c3nc4ccccc4s3)o2)SC1=S	15	17*	4	-6	2	-10	16*
O=C1C=C(c2cccc(Br)c2)C[C@@H](c2ccc3c(c2)OCO3)C1	2	2	1	12	/	/	/
OC1C2CN3CCN(C2)CC1(Cc1ccccc1)C3 (stereo not given)	-1	0	-5	-2	/	/	/
Cc1ccc(NC(=O)[C@H](NC(=O)[C@@H]2Cc3ccccc3CN2)c2ccccc2)c(C)c1	-1	-7	3	-1	/	/	/
O=C(CCCSc1ccccc1)Nc1nc(-c2ccco2)c(-c2ccco2)s1	3	20*	4	-4	3	-13	13
Cc1cc(C)c(S(=O)(=O)N(CC(=O)O)CC(=O)O)c(C)c1	-2	-6	-2	2	/	/	/
CCCCN(CC)S(=O)(=O)c1ccc2c(c1)CCCN2C(C)=O	0	-1	2	-8	/	/	/
Fc1ccc(CNc2ncccn2)cc1	2	14*	-2	4	2	-9	-5
Cc1ccc(C)c2nc(N3CCCC3)c(C#N)cc12	-3	-1	-4	4	/	/	/
Cc1ccc(N=Cc2cccc(O)c2O)c(C)c1	-3	31*	-6	11	1	-3	75*
Cc1cc([N+](=O)[O-])cc2c1NC(c1ccccn1)C1CC=CC21 (stereo not given)	-1	3	0	7	/	/	/
NS(=O)(=O)c1cccc(NC(=O)c2cccc(-c3ccc(O)cc3)c2)c1	-2	18*	-3	2	0	-2	-8
O=C(NC(=S)Nc1cccc(Cl)c1N1CCCCC1)c1ccc2c(c1)OCCO2	0	0	3	-7	/	/	/
CN(C(=O)COC(=O)c1cncc(Br)c1)C1CCCCC1	3	16*	7	8	-2	8	-3
O=C(CCN1CCN(c2ccccc2)CC1)N/N=C/c1ccc(O)c(O)c1O	27*	42*	8	15	49*	-174	73*
Cc1[nH]n(-c2ccccc2)c(=O)c1/C=N/N1CCOCC1	-7	2	-6	17	/	/	/
CC(=O)CSc1nc2ccccc2s1	-1	-1	0	6	/	/	/
O=C1c2c(O)cc(O)cc2O[C@@]12c1c(cc(O)c3c1O[C@H](c1ccc(O)cc1)[C@@H](O)C3)O[C@@H]2c1ccc(O)cc1	24*	18*	4	7	13*	-67	39*
COc1cc2cc3c(N)c(C(=O)Nc4sc(C)c(C)c4C#N)sc3nc2cc1OC	3	15*	-5	-9	27*	-94	46*
O=C1CC(c2ccco2)CC(O)=C1C=Nc1cc(Cl)cc(Cl)c1 (stereo not given)	33*	45*	8	-4	0	2	0
COc1ccc(-c2sc3ccc(OC)cc3c2C#Cc2cncn2C)cc1	3	1	-6	2	/	/	/
CCOC(=O)c1ccc(NC(=O)Nc2ccccn2)cc1	2	-2	1	-6	/	/	/
CC(C)NC[C@@H](O)c1ccc(O)c(O)c1	-2	16*	-7	7	4	-21	21*
